From ChEMBL document CHEMBL1122301, “Bioisosteric design of conformationally restricted pyridyltriazole histamine H2-receptor antagonists” (J Med Chem, 1983)
Active and inactive are the calls of the source. The rule behind the calls is not given here.

How the values were obtained:
[1] = test system: Canis familiaris; assay: Acid antisecretory activity against pentagastrin-stimulated Heidenhain pouch dogs at a dose of 10 mg/kg after intravenous administration; type: functional, Canis lupus familiaris
Outline: (§1)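 Pentagastrin was infused iv into a leg vein of fasted, conscious Heidenhain pouch dogs to give near-maximal acid output. Juice was collected every 30 min, ten collections in all, and acid was titrated (1.0 mL to pH 7.4, 0.1 N NaOH). The single iv dose was given at 90 min. Percent inhibition was the lowest post-dose acid output compared with the mean output just before dosing.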

[2] = biological target: Histamine H2 receptor (Cavia porcellus) (UniProt P47747); assay: Antagonistic activity against histamine H2 receptor from guinea pig atrium; activity KB (Dissociation Constant) is negative; type: functional, tissue-based; conditions: Cardiac atrium
[3] = biological target: Histamine H2 receptor (Cavia porcellus) (UniProt P47747); assay: Antagonistic activity against histamine H2 receptor from guinea pig atrium; type: functional, tissue-based; conditions: Cardiac atrium
[4] = test system: Canis familiaris; assay: Acid antisecretory activity against pentagastrin-stimulated Heidenhain pouch dogs at a dose of 23 mg/kg after intravenous administration; type: functional, Canis lupus familiaris; outline: as §1
[5] = biological target: Histamine H1 receptor (Cavia porcellus) (UniProt P31389); assay: Relative antagonistic activity against Histamine H1 receptor
[6] = Log distribution coefficient between 1-octanol and aqueous buffer at pH of 9.2.; type: physicochemical; conditions: 1-octanol/aqueous buffer, pH 9.2
[7] = test system: Canis familiaris; assay: Acid antisecretory activity against pentagastrin-stimulated Heidenhain pouch dogs after intravenous administration; type: functional; conditions: Canis lupus familiaris, read-out: ID50 (the source's name)
Outline: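 Fasted, unanesthetized Heidenhain pouch dogs received a continuous pentagastrin infusion into a superficial leg vein at a near-maximal acid-stimulating dose. Gastric juice was collected at 30-min intervals, ten collections per dog. Acid was titrated on 1.0 mL to pH 7.4 with 0.1 N NaOH. Compound or vehicle was given iv at 90 min. ID50 came from linear regression of log dose on percent inhibition in n dogs.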

[8] = Log distribution coefficient between 1-octanol and aqueous buffer at pH of 7.4.; type: physicochemical; conditions: 1-octanol/aqueous buffer, pH 7.4
[9] = test system: Canis familiaris; assay: Acid antisecretory activity against pentagastrin-stimulated Heidenhain pouch dogs at a dose of 5 mg/kg after intravenous administration; type: functional, Canis lupus familiaris; outline: as §1
[10] = biological target: Histamine H1 receptor (Cavia porcellus) (UniProt P31389); assay: Relative antagonistic activity against Histamine H1 receptor, NA is Inactive
[11] = test system: Canis familiaris; assay: Acid antisecretory activity against pentagastrin-stimulated Heidenhain pouch dogs at a dose of 25 mg/kg after intravenous administration; type: functional, Canis lupus familiaris; outline: as §1
[12] = pKa ([…] constant) value at a physiological pH of 7.4; type: physicochemical; conditions: pH 7.4
Outline: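 Ionisation constants taken as the observed pH1/2 from titration at 23 °C. The dihydrochloride salts were titrated in water, and the free bases in 1:1 methanol–water.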

[13] = Log distribution coefficient between 1-octanol and aqueous buffer at specified pH of 9.2.; conditions: 1-octanol/aqueous buffer, pH 9.2

Chain of Histamine H2 receptor (Cavia porcellus) (P47747 whole entry): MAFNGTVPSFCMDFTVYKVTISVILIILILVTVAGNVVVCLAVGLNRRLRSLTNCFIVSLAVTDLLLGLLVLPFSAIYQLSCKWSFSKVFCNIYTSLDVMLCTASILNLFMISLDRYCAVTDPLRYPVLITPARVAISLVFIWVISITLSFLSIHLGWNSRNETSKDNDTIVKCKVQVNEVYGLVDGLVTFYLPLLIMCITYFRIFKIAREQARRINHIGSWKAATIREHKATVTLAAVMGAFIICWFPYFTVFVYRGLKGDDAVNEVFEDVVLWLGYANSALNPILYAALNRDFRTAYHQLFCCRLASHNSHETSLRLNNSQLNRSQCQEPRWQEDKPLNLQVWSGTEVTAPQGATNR
Chain of Histamine H1 receptor (Cavia porcellus) (P31389 whole entry): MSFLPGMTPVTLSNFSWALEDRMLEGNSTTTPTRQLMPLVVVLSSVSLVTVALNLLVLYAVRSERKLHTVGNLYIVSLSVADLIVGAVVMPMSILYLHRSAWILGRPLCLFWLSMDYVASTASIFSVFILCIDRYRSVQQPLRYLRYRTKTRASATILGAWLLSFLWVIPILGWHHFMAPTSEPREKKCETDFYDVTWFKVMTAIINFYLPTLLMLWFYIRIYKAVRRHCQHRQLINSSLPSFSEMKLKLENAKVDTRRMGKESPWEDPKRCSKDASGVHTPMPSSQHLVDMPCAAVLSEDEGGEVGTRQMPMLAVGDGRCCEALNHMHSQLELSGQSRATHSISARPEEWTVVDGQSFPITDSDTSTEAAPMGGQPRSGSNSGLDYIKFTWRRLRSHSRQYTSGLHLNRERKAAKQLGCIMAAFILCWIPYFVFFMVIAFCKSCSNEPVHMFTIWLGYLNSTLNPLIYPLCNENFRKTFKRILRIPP

Nc1n[nH]c(Cc2cccnc2)n1
Max inhibition [1]: 0%
KB [2]: inactive

Nc1n[nH]c(-c2ccncc2)n1
Kb [3]: 41900 nM
Max inhibition [1]: 43%
Max inhibition [4]: 73%

c1ccc(CN(Cc2c[nH]cn2)c2ccccc2)cc1
Relative activity [5]: > 0.5

CCNc1cc(-c2n[nH]c(N)n2)ccn1
Kb [3]: 235 nM
logD [6]: 0.97
ED50 [7]: 0.87 mg/kg
logD [8]: 1.13

Nc1n[nH]c(Cc2ccccn2)n1
Max inhibition [1]: 0%
KB [2]: inactive
Max inhibition [9]: 18%

Nc1cc(-c2n[nH]c(N)n2)ccn1
Kb [3]: 2220 nM
logD [6]: -0.06
ED50 [7]: 2.35 mg/kg
logD [8]: 0.11

CN(C)CCN(Cc1ccccc1)Cc1ccccc1
Activity [10]: inactive

Nc1n[nH]c(-c2ccccn2)n1
Max inhibition [1]: 0%
KB [2]: inactive
Max inhibition [9]: 0%

c1ccc(CN(CC2=NCCN2)c2ccccc2)cc1
Relative activity [5]: > 1

Nc1n[nH]c(Cc2ccncc2)n1
Max inhibition [1]: 26%
KB [2]: inactive
Max inhibition [11]: 30%

CN/C(=N\CCSCc1nc[nH]c1C)NC#N [CIMETIDINE]
pKa [12]: 7.02
logD [13]: 0.54
logD [6]: 0.4
ED50 [7]: 1.02 mg/kg

CN(C)CCN(Cc1ccccc1)c1ccccc1
Relative activity [5]: 1

Nc1n[nH]c(-c2cccnc2)n1
Max inhibition [1]: 22%
KB [2]: inactive
Max inhibition [11]: 11%

c1ccc(CN(CCc2c[nH]cn2)Cc2ccccc2)cc1
Relative activity [5]: 0.01
